Source: paper PMC9075506 (RSC Advances, 2019)
Where two headings read alike, the source gives them in different places.

What was measured:
[1] = Pharmacokinetic study in sham rats after oral administration of PLA; assay type: in vivo; conditions: rat, plasma, 50 mg/kg
[2] = Pharmacokinetic study in 6-OHDA-induced PD rats after oral administration; assay type: in vivo; conditions: rat, plasma
[3] = assay type: in vitro ADME, rat; conditions: n = 3; for Stability, autosampler (20 °C, 4 h), RE: processed rat plasma; for Stability, long-term (−80 °C, 30 d), RE / Stability, short-term (4 °C, 48 h), RE / Stability, three freeze–thaw cycles, RE: rat plasma
Method in brief: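 Plasma (50 μL) precipitated with methanol/acetonitrile (1:1) containing internal standard (10 ng mL−1), vortexed 3 min, centrifuged 12 000 g for 10 min. Supernatant was run on C18 UFLC with a 0.1% formic acid/acetonitrile gradient at 0.5 mL min−1, detected by positive-ESI MRM. Quantified by analyte/IS peak-area ratio against a 1/x2-weighted linear calibration; accuracy given as RE (%).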

[4] = normal rats, oral administration of PLA, tissue distribution; cited from earlier work
[5] = high QC: spiked 160 ng mL^−1 (PLTR 4000 ng mL^−1)
[6] = low QC: spiked 0.6 ng mL^−1 (PLTR 15 ng mL^−1)
[7] = medium QC: spiked 10 ng mL^−1 (PLTR 250 ng mL^−1)

O=C(/C=C/CCc1ccc2c(c1)OCO2)N1CCCCC1 [PPRA, piperanine]
AUC(0-inf) [1]: 230 ± 150 ng·h/mL | AUC(0-t) [1]: 225 ± 155 ng·h/mL | Cmax [1]: 160 ± 120 ng/mL | MRT [1]: 3.72 ± 1.3 h | Tmax [1]: 0.18 ± 0.09 h | half-life [1]: 4.16 ± 1.32 h | AUC(0-inf) ([2]; 50 mg/kg): 137 ± 45.3 ng·h/mL | AUC(0-t) ([2]; 50 mg/kg): 136 ± 45.6 ng·h/mL | Cmax ([2]; 50 mg/kg): 123 ± 57.6 ng/mL | MRT ([2]; 50 mg/kg): 2.43 ± 1.52 h | Tmax ([2]; 50 mg/kg): 0.18 ± 0.09 h | half-life ([2]; 50 mg/kg): 2.8 ± 1.71 h | Stability, autosampler (20 °C, 4 h), RE [3, 5]: −9.38% | Stability, autosampler (20 °C, 4 h), RE [3, 6]: −2.28% | Stability, autosampler (20 °C, 4 h), RE [3, 7]: 7.33% | Stability, long-term (−80 °C, 30 d), RE [3, 5]: −6.25% | Stability, short-term (4 °C, 48 h), RE [3, 5]: −8.33% | Stability, three freeze–thaw cycles, RE [3, 5]: −4.79% | Stability, long-term (−80 °C, 30 d), RE [3, 6]: 0.94% | Stability, short-term (4 °C, 48 h), RE [3, 6]: −3.50% | Stability, three freeze–thaw cycles, RE [3, 6]: 4.67% | Stability, long-term (−80 °C, 30 d), RE [3, 7]: 6.33% | Stability, short-term (4 °C, 48 h), RE [3, 7]: 10.00% | Stability, three freeze–thaw cycles, RE [3, 7]: 7.33%

O=C(/C=C/C=C/c1ccc2c(c1)OCO2)N1CCCCC1 [PPR, piperine]
Cmax [1]: 1000 ± 146 ng/mL | MRT [1]: 6.83 ± 0.44 h | Tmax [1]: 4.8 ± 2.28 h | half-life [1]: 3.4 ± 2.15 h | Crossing of the blood–brain barrier [4]: could cross the blood–brain barrier | AUC(0-inf) ([2]; 25 mg/kg): 7120 ± 1770 ng·h/mL | AUC(0-t) ([2]; 25 mg/kg): 7110 ± 1770 ng·h/mL | Cmax ([2]; 25 mg/kg): 825 ± 241 ng/mL | MRT ([2]; 25 mg/kg): 6.27 ± 0.56 h | Tmax ([2]; 25 mg/kg): 2.95 ± 2.06 h | half-life ([2]; 25 mg/kg): 2.41 ± 0.34 h | AUC(0-t) ([2]; 50 mg/kg): 9700 ± 2670 ng·h/mL | Cmax ([2]; 50 mg/kg): 978 ± 214 ng/mL | MRT ([2]; 50 mg/kg): 5.99 ± 0.63 h | Tmax ([2]; 50 mg/kg): 4 ± 1.41 h | half-life ([2]; 50 mg/kg): 3.65 ± 3.45 h | Stability, autosampler (20 °C, 4 h), RE [3, 5]: −5.00% | Stability, autosampler (20 °C, 4 h), RE [3, 6]: −2.67% | Stability, autosampler (20 °C, 4 h), RE [3, 7]: 7.67% | Stability, long-term (−80 °C, 30 d), RE [3, 5]: 0.21% | Stability, short-term (4 °C, 48 h), RE [3, 5]: −2.92% | Stability, three freeze–thaw cycles, RE [3, 5]: 0.42% | Stability, long-term (−80 °C, 30 d), RE [3, 6]: −7.44% | Stability, short-term (4 °C, 48 h), RE [3, 6]: −4.06% | Stability, three freeze–thaw cycles, RE [3, 6]: −5.06% | Stability, long-term (−80 °C, 30 d), RE [3, 7]: 10.33% | Stability, short-term (4 °C, 48 h), RE [3, 7]: 11.33% | Stability, three freeze–thaw cycles, RE [3, 7]: 9.67%

CC(C)CNC(=O)/C=C/C=C/c1ccc2c(c1)OCO2 [PPL, piperlonguminine]
AUC(0-inf) [1]: 318 ± 123 ng·h/mL | AUC(0-t) [1]: 302 ± 116 ng·h/mL | Cmax [1]: 89.1 ± 41.7 ng/mL | MRT [1]: 4.6 ± 1.33 h | Tmax [1]: 0.45 ± 0.11 h | half-life [1]: 3.68 ± 1.32 h | Crossing of the blood–brain barrier [4]: could cross the blood–brain barrier | AUC(0-inf) ([2]; 50 mg/kg): 245 ± 57.5 ng·h/mL | AUC(0-t) ([2]; 50 mg/kg): 242 ± 57.2 ng·h/mL | Cmax ([2]; 50 mg/kg): 97.3 ± 18 ng/mL | MRT ([2]; 50 mg/kg): 2.98 ± 0.84 h | Tmax ([2]; 50 mg/kg): 0.45 ± 0.21 h | half-life ([2]; 50 mg/kg): 2.42 ± 1.23 h | Stability, autosampler (20 °C, 4 h), RE [3, 5]: −5.63% | Stability, autosampler (20 °C, 4 h), RE [3, 6]: −4.78% | Stability, autosampler (20 °C, 4 h), RE [3, 7]: 5.33% | Stability, long-term (−80 °C, 30 d), RE [3, 5]: −1.04% | Stability, short-term (4 °C, 48 h), RE [3, 5]: −3.75% | Stability, three freeze–thaw cycles, RE [3, 5]: 0.63% | Stability, long-term (−80 °C, 30 d), RE [3, 6]: −4.78% | Stability, short-term (4 °C, 48 h), RE [3, 6]: −9.22% | Stability, three freeze–thaw cycles, RE [3, 6]: −12.61% | Stability, long-term (−80 °C, 30 d), RE [3, 7]: 8.00% | Stability, short-term (4 °C, 48 h), RE [3, 7]: 7.33% | Stability, three freeze–thaw cycles, RE [3, 7]: 6.67%
